Measurements from ChEMBL document CHEMBL4152256, “Structure-activity relationship of new antimalarial 1-aryl-3-susbtituted propanol derivatives: Synthesis, preliminary toxicity profiling, parasite life cycle stage studies, target exploration, and targeted delivery” (Eur J Med Chem, 2018).
The source made the active and inactive calls. The rule behind the calls is not given here.

Key:
[1] = Genotoxicity in Salmonella typhimurium TA1535 harboring pSK1002 assessed as umu gene induction at 0.0005 mg/ml in absence of Sprague-Dawley rat liver S9 fraction after by SOS/umu assay relative to control; format: toxicity, organism-based; conditions: salmonella enterica subsp. enterica serovar typhimurium, read-out: FC
[2] = Genotoxicity in Salmonella typhimurium TA1535 harboring pSK1002 assessed as survival at 0.001 mg/ml in absence of Sprague-Dawley rat liver S9 fraction after by SOS/umu assay relative to control; format: toxicity, organism-based; conditions: salmonella enterica subsp. enterica serovar typhimurium, read-out: Survival
[3] = Genotoxicity in Salmonella typhimurium TA1535 harboring pSK1002 assessed as survival at 0.0005 mg/ml in absence of Sprague-Dawley rat liver S9 fraction after by SOS/umu assay relative to control; format: toxicity, organism-based; conditions: salmonella enterica subsp. enterica serovar typhimurium, read-out: Survival
[4] = Cytotoxicity against human HepG2A16 cells by MTT assay; format: cell-based; conditions: HepG2A16 cells
In short: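 MTT viability assay on HepG2-A16 cells, giving CC50 values.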

[5] = Genotoxicity in Salmonella typhimurium TA1535 harboring pSK1002 assessed as umu gene induction at 0.016 mg/ml in absence of Sprague-Dawley rat liver S9 fraction after by SOS/umu assay relative to control; format: toxicity, organism-based; conditions: salmonella enterica subsp. enterica serovar typhimurium, read-out: FC
[6] = Genotoxicity in Salmonella typhimurium TA1535 harboring pSK1002 assessed as survival at 0.008 mg/ml in absence of Sprague-Dawley rat liver S9 fraction after by SOS/umu assay relative to control; format: toxicity, organism-based; conditions: salmonella enterica subsp. enterica serovar typhimurium, read-out: Survival
[7] = Solubility of the compound in DSPC:cholesterol:DSPE-PEG2000-Mal:DOPE-Rho lipid mixture at 250 uM; format: physicochemical
In short: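 Compound added at 250 µM drug to the initial liposome lipid mixture (10 mM total lipid); precipitation and UV-visible absorbance above 300 nm assessed after encapsulation, removal of unencapsulated material and extraction with 1% w/v SDS in RPMI-A.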

[8] = Genotoxicity in Salmonella typhimurium TA1535 harboring pSK1002 assessed as umu gene induction at 0.008 mg/ml in absence of Sprague-Dawley rat liver S9 fraction after by SOS/umu assay relative to control; format: toxicity, organism-based; conditions: salmonella enterica subsp. enterica serovar typhimurium, read-out: FC
[9] = Genotoxicity in Salmonella typhimurium TA1535 harboring pSK1002 assessed as survival at 0.004 mg/ml in presence of Sprague-Dawley rat liver S9 fraction after by SOS/umu assay relative to control; format: toxicity, organism-based; conditions: salmonella enterica subsp. enterica serovar typhimurium, read-out: Survival
[10] = Genotoxicity in Salmonella typhimurium TA1535 harboring pSK1002 assessed as survival at 0.002 mg/ml in absence of Sprague-Dawley rat liver S9 fraction after by SOS/umu assay relative to control; format: toxicity, organism-based; conditions: salmonella enterica subsp. enterica serovar typhimurium, read-out: Survival
[11] = system: Plasmodium falciparum; test: Antiplasmodial activity against chloroquine-sensitive Plasmodium falciparum 3D7 by [3H]-hypoxanthine incorporation assay; format: functional, organism-based; conditions: Plasmodium falciparum, 3D7
In short: (§1)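 Blood-stage P. falciparum 3D7 and FCR-3 were tested by a modified [3H]-hypoxanthine incorporation assay. Chloroquine was the reference in all runs.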

[12] = system: Plasmodium falciparum; test: Antiplasmodial activity against multidrug-resistant Plasmodium falciparum FCR-3 by [3H]-hypoxanthine incorporation assay; format: functional, organism-based, FCR-3/Gambia; conditions: Plasmodium falciparum, FCR-3/Gambia; in short: as §1
[13] = Genotoxicity in Salmonella typhimurium TA1535 harboring pSK1002 assessed as survival at 0.008 mg/ml in presence of Sprague-Dawley rat liver S9 fraction after by SOS/umu assay relative to control; format: toxicity, organism-based; conditions: salmonella enterica subsp. enterica serovar typhimurium, read-out: Survival
[14] = Genotoxicity in Salmonella typhimurium TA1535 harboring pSK1002 assessed as umu gene induction at 0.004 mg/ml in presence of Sprague-Dawley rat liver S9 fraction after by SOS/umu assay relative to control; format: toxicity, organism-based; conditions: salmonella enterica subsp. enterica serovar typhimurium, read-out: FC
[15] = Genotoxicity in Salmonella typhimurium TA1535 harboring pSK1002 assessed as survival at 0.001 mg/ml in presence of Sprague-Dawley rat liver S9 fraction after by SOS/umu assay relative to control; format: toxicity, organism-based; conditions: salmonella enterica subsp. enterica serovar typhimurium, read-out: Survival
[16] = Genotoxicity in Salmonella typhimurium TA1535 harboring pSK1002 assessed as umu gene induction at 0.008 mg/ml in presence of Sprague-Dawley rat liver S9 fraction after by SOS/umu assay relative to control; format: toxicity, organism-based; conditions: salmonella enterica subsp. enterica serovar typhimurium, read-out: FC
[17] = Genotoxicity in Salmonella typhimurium TA1535 harboring pSK1002 assessed as survival at 0.0002 mg/ml in presence of Sprague-Dawley rat liver S9 fraction after by SOS/umu assay relative to control; format: toxicity, organism-based; conditions: salmonella enterica subsp. enterica serovar typhimurium, read-out: Survival
[18] = Selectivity index, ratio of CC50 for human HepG2A16 cells by MTT assay to IC50 for multidrug-resistant Plasmodium falciparum FCR-3; format: toxicity; conditions: HepG2A16 cells, read-out: Ratio CC50/IC50
In short: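 HepG2-A16 human hepatoma cells were tested by MTT viability assay to give CC50. Blood-stage activity was measured against the multidrug-resistant P. falciparum FCR-3 strain by [3H]-hypoxanthine incorporation to give IC50. SI = CC50 HepG2 / FCR-3 IC50.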

[19] = Genotoxicity in Salmonella typhimurium TA1535 harboring pSK1002 assessed as umu gene induction at 0.0002 mg/ml in absence of Sprague-Dawley rat liver S9 fraction after by SOS/umu assay relative to control; format: toxicity, organism-based; conditions: salmonella enterica subsp. enterica serovar typhimurium, read-out: FC
[20] = Genotoxicity in Salmonella typhimurium TA1535 harboring pSK1002 assessed as umu gene induction at 0.002 mg/ml in absence of Sprague-Dawley rat liver S9 fraction after by SOS/umu assay relative to control; format: toxicity, organism-based; conditions: salmonella enterica subsp. enterica serovar typhimurium, read-out: FC
[21] = Genotoxicity in Salmonella typhimurium TA1535 harboring pSK1002 assessed as umu gene induction at 0.001 mg/ml in presence of Sprague-Dawley rat liver S9 fraction after by SOS/umu assay relative to control; format: toxicity, organism-based; conditions: salmonella enterica subsp. enterica serovar typhimurium, read-out: FC
[22] = Genotoxicity in Salmonella typhimurium TA1535 harboring pSK1002 assessed as umu gene induction at 0.0002 mg/ml in presence of Sprague-Dawley rat liver S9 fraction after by SOS/umu assay relative to control; format: toxicity, organism-based; conditions: salmonella enterica subsp. enterica serovar typhimurium, read-out: FC
[23] = Genotoxicity in Salmonella typhimurium TA1535 harboring pSK1002 assessed as survival at 0.016 mg/ml in presence of Sprague-Dawley rat liver S9 fraction after by SOS/umu assay relative to control; format: toxicity, organism-based; conditions: salmonella enterica subsp. enterica serovar typhimurium, read-out: Survival
[24] = Genotoxicity in Salmonella typhimurium TA1535 harboring pSK1002 assessed as umu gene induction at 0.001 mg/ml in absence of Sprague-Dawley rat liver S9 fraction after by SOS/umu assay relative to control; format: toxicity, organism-based; conditions: salmonella enterica subsp. enterica serovar typhimurium, read-out: FC
[25] = Genotoxicity in Salmonella typhimurium TA1535 harboring pSK1002 assessed as survival at 0.0005 mg/ml in presence of Sprague-Dawley rat liver S9 fraction after by SOS/umu assay relative to control; format: toxicity, organism-based; conditions: salmonella enterica subsp. enterica serovar typhimurium, read-out: Survival
[26] = Genotoxicity in Salmonella typhimurium TA1535 harboring pSK1002 assessed as umu gene induction at 0.002 mg/ml in presence of Sprague-Dawley rat liver S9 fraction after by SOS/umu assay relative to control; format: toxicity, organism-based; conditions: salmonella enterica subsp. enterica serovar typhimurium, read-out: FC
[27] = Genotoxicity in Salmonella typhimurium TA1535 harboring pSK1002 assessed as umu gene induction at 0.004 mg/ml in absence of Sprague-Dawley rat liver S9 fraction after by SOS/umu assay relative to control; format: toxicity, organism-based; conditions: salmonella enterica subsp. enterica serovar typhimurium, read-out: FC
[28] = Genotoxicity in Salmonella typhimurium TA1535 harboring pSK1002 assessed as survival at 0.016 mg/ml in absence of Sprague-Dawley rat liver S9 fraction after by SOS/umu assay relative to control; format: toxicity, organism-based; conditions: salmonella enterica subsp. enterica serovar typhimurium, read-out: Survival
[29] = Genotoxicity in Salmonella typhimurium TA1535 harboring pSK1002 assessed as umu gene induction at 0.016 mg/ml in presence of Sprague-Dawley rat liver S9 fraction after by SOS/umu assay relative to control; format: toxicity, organism-based; conditions: salmonella enterica subsp. enterica serovar typhimurium, read-out: FC
[30] = Genotoxicity in Salmonella typhimurium TA1535 harboring pSK1002 assessed as survival at 0.002 mg/ml in presence of Sprague-Dawley rat liver S9 fraction after by SOS/umu assay relative to control; format: toxicity, organism-based; conditions: salmonella enterica subsp. enterica serovar typhimurium, read-out: Survival
[31] = Genotoxicity in Salmonella typhimurium TA1535 harboring pSK1002 assessed as survival at 0.004 mg/ml in absence of Sprague-Dawley rat liver S9 fraction after by SOS/umu assay relative to control; format: toxicity, organism-based; conditions: salmonella enterica subsp. enterica serovar typhimurium, read-out: Survival
[32] = Genotoxicity in Salmonella typhimurium TA1535 harboring pSK1002 assessed as umu gene induction at 0.0005 mg/ml in presence of Sprague-Dawley rat liver S9 fraction after by SOS/umu assay relative to control; format: toxicity, organism-based; conditions: salmonella enterica subsp. enterica serovar typhimurium, read-out: FC
[33] = Genotoxicity in Salmonella typhimurium TA1535 harboring pSK1002 assessed as survival at 0.0002 mg/ml in absence of Sprague-Dawley rat liver S9 fraction after by SOS/umu assay relative to control; format: toxicity, organism-based; conditions: salmonella enterica subsp. enterica serovar typhimurium, read-out: Survival
[34] = system: Plasmodium berghei; test: Antiplasmodial activity against Plasmodium berghei ANKA infected in mouse assessed as inhibition of parasitemia at 50 mg/kg/day, po for 4 consecutive days starting from 2 hrs post infection by MSF assay relative to control; format: functional
In short: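 Swiss male mice (20 ± 2 g) infected ip with 10^7 P. berghei ANKA parasitized cells (day 0). Five per group dosed orally 2 h after infection and daily on days 0–3. Test compounds at 50 mg/kg/day in water:DMSO; chloroquine diphosphate at 3 mg/kg/day; vehicle controls. Parasitemia measured on day 4 by MSF assay; survival checked daily.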

[35] = system: Plasmodium berghei; test: Antiplasmodial activity against Plasmodium berghei ANKA infected in mouse assessed as mouse survival time at 50 mg/kg/day, po for 4 consecutive days starting from 2 hrs post infection by MSF assay; format: functional
In short: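 Swiss male mice (20 ± 2 g) infected i.p. with 10^7 P. berghei ANKA parasitized cells in 0.1 mL 0.9% saline (day 0). Oral dosing began 2 h post-infection and continued daily on days 0–3, five mice per batch. Test drugs were given at 50 mg/kg/day in water:DMSO and chloroquine diphosphate at 3 mg/kg/day; a vehicle control was included. Survival was checked daily, and parasitemia was read on day 4 by modified MSF assay.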

OC(CCN1CCN(C(c2ccccc2)c2ccccc2)CC1)c1ccc(Br)cc1 (stereo not given)
fold induction at 0.0005 mg/ml [1]: 0.8 | viability at 0.001 mg/ml [2]: 98.3% | viability at 0.0005 mg/ml [3]: 108% | CC50 [4]: 351 µM | fold induction at 0.016 mg/ml [5]: 0.8 | viability at 0.008 mg/ml [6]: 116% | solubility [7]: Insoluble | fold induction at 0.008 mg/ml [8]: 1.1 | viability at 0.004 mg/ml [9]: 87.2% | viability at 0.002 mg/ml [10]: 105% | IC50 [11]: 52.2 µM | IC50 [12]: 3.09 µM | viability at 0.008 mg/ml [13]: 98.1% | fold induction at 0.004 mg/ml [14]: 1 | viability at 0.001 mg/ml [15]: 84.1% | fold induction at 0.008 mg/ml [16]: 0.9 | viability at 0.0002 mg/ml [17]: 96.7% | selectivity ratio [18]: 114 | fold induction at 0.0002 mg/ml [19]: 0.8 | fold induction at 0.002 mg/ml [20]: 1.1 | fold induction at 0.001 mg/ml [21]: 0.7 | fold induction at 0.0002 mg/ml [22]: 1 | viability at 0.016 mg/ml [23]: 87.8% | fold induction at 0.001 mg/ml [24]: 1 | viability at 0.0005 mg/ml [25]: 104% | fold induction at 0.002 mg/ml [26]: 0.8 | fold induction at 0.004 mg/ml [27]: 1 | viability at 0.016 mg/ml [28]: 121% | fold induction at 0.016 mg/ml [29]: 1 | viability at 0.002 mg/ml [30]: 85.9% | viability at 0.004 mg/ml [31]: 114% | fold induction at 0.0005 mg/ml [32]: 0.5 | viability at 0.0002 mg/ml [33]: 107%

OC(CCN1CCN(C(c2ccccc2)c2ccccc2)CC1)c1ccc(F)cc1 (stereo not given)
inhibition [34]: inactive | fold induction at 0.0005 mg/ml [1]: 1 | viability at 0.001 mg/ml [2]: 94.9% | viability at 0.0005 mg/ml [3]: 100% | CC50 [4]: 252 µM | solubility [7]: Insoluble | viability at 0.004 mg/ml [9]: 87% | viability at 0.002 mg/ml [10]: 95.9% | IC50 [11]: 1.08 µM | IC50 [12]: 0.62 µM | fold induction at 0.004 mg/ml [14]: 1 | viability at 0.001 mg/ml [15]: 95.7% | viability at 0.0002 mg/ml [17]: 101% | selectivity ratio [18]: 406 | fold induction at 0.0002 mg/ml [19]: 1.1 | fold induction at 0.002 mg/ml [20]: 1.5 | fold induction at 0.001 mg/ml [21]: 1 | fold induction at 0.0002 mg/ml [22]: 1 | fold induction at 0.001 mg/ml [24]: 1 | viability at 0.0005 mg/ml [25]: 86.4% | fold induction at 0.002 mg/ml [26]: 1.1 | MSD [35]: 8 days | fold induction at 0.004 mg/ml [27]: 1 | viability at 0.002 mg/ml [30]: 89.6% | viability at 0.004 mg/ml [31]: 97.8% | fold induction at 0.0005 mg/ml [32]: 1.1 | viability at 0.0002 mg/ml [33]: 102%
